From article PMC6257985 (The FEBS journal, 2017)
Where no end group is shown, it is not given here. The star is where a group is joined. αGalNAc = CC(=O)N[C@@H]1[C@@H](O)[C@@H](O)[C@@H](CO)O[C@@H]1*

Experiments:
[1] = molecular target: T1, recombinant Bauhinia forficata lectin (BfL) (Bauhinia forficata, UniProt P86993); assay: glyco-antigen microarray binding of BfL, apparent Kd; conditions: for RFUmax: carbohydrate array, maximum signal of the binding curve
T1 sequence (P86993 1-233): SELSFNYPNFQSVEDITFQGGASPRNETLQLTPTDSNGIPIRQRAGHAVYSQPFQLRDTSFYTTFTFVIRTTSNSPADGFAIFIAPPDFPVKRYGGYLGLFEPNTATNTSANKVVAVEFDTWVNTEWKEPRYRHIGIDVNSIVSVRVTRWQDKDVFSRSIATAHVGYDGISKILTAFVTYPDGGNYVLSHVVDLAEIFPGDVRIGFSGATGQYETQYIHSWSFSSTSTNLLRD
Outline: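 His6-tagged lectin expressed in E. coli, refolded from inclusion bodies, and gel-filtered in 50 mM Hepes pH 7.5, 150 mM NaCl. Glycans on BSA or HSA (neoglycoproteins), some at high and low density. Arrays blocked overnight at 4 °C in 3% BSA TBS. Lectin dilutions in 1% BSA TBS with 2 mM CaCl2 and 0.05% Tween-20, duplicate wells, 2 h at 37 °C. Detected with anti-His then DyLight549 anti-mouse IgG. Fluorescence averaged, log2-transformed, apparent Kd fitted from binding curves.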

[2] = molecular target: T2, recombinant Bauhinia forficata lectin (BfL-His6) (Bauhinia forficata, UniProt P86993 1-233); assay: peptide or protein array
T2 sequence: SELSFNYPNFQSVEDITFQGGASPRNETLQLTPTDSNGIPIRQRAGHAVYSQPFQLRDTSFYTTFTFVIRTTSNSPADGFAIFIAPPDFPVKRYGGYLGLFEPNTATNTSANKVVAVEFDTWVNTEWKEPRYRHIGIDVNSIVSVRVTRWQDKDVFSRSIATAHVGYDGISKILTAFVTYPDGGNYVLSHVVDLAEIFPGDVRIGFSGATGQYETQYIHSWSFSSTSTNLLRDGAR

[3] = molecular target: all forms of the Tn antigen (Tn glycopeptides, 55 array components); assay: peptide or protein array
Ac-A-Tn(Thr)-S-G - 05 = molecular target: T3, Ac-A-Tn(Thr)-S-G - 05; assay: peptide or protein array
T3 sequence (peptide, N-terminal acetyl; Tn (GalNAc α-linked) on the second residue (Thr)): ATSG

Ac-S-Tn(Ser)-S-G - 04 = molecular target: T4, Ac-S-Tn(Ser)-S-G - 04; assay: peptide or protein array
T4 sequence (peptide, N-terminal acetyl; Tn (GalNAc α-linked) on the second residue (Ser)): SSSG

[4] = molecular target: ovine submaxillary mucin (ovine); assay: peptide or protein array
Ac-S-Tn(Ser)-S-G - 22 = molecular target: T5, Ac-S-Tn(Ser)-S-G - 22; assay: peptide or protein array
T5 sequence (peptide, N-terminal acetyl; Tn (GalNAc α-linked) on the second residue (Ser)): SSSG

Ac-S-Thr(F1α)-S-G - 18 = molecular target: T6, Ac-S-Thr(F1α)-S-G - 18; assay: peptide or protein array
T6 sequence (peptide, N-terminal acetyl; F1α (Galβ1-4GlcNAcβ1-6GalNAcα1-) on the second residue (Thr)): STSG

Ac-S-Ser(core 5)-S-G-18 = molecular target: T7, Ac-S-Ser(core 5)-S-G-18; assay: peptide or protein array
T7 sequence (peptide, N-terminal acetyl; core 5 (GalNAcα1-3GalNAcα1-) on the second residue (Ser)): SSSG

Ac-S-Tn(Thr)-S-G - 04 = molecular target: T8, Ac-S-Tn(Thr)-S-G - 04; assay: peptide or protein array
T8 sequence (peptide, N-terminal acetyl; Tn (GalNAc α-linked) on the second residue (Thr)): STSG

[5] = system: human cancer cell lines of the NCI-60 panel; assay: NCI-60 Human Tumor Cell Lines Screen, One Dose Assay; assay type: cell-based; conditions: 1.85 μM
Outline: (§1)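 Recombinant His-tagged test lectin, refolded from E. coli inclusion bodies, was gel-filtered into 50 mM Hepes pH 7.5, 150 mM NaCl before use. NCI DTP ran a one-dose screen at 1.85 μM following its published protocols. Read-out was SRB colorimetric total protein in non-lysed cells. Growth percent is relative to drug-free medium, averaged over two experiments.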

[6] = system: human erythrocytes originating from all blood types; conditions: natural BfL from seeds; cited from earlier work
rabbit erythrocytes = conditions: natural BfL from seeds; cited from earlier work
[7] = system: MCF7 human breast cancer cell line; conditions: natural BfL from seeds; after 72 hours at 2.5 µM; cited from earlier work
[8] = system: melanoma LOX IMVI cell line; assay: NCI-60 One Dose Assay; assay type: cell-based, human; conditions: 1.85 μM, SRB assay, 5% serum, average of two experiments
Outline: as §1

[9] = solubility of recombinant BfL; assay type: physicochemical
Outline: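 Recombinant His6-tagged lectin was expressed in bacteria, recovered from inclusion bodies and refolded at 5 °C. It was then dialysed overnight against 50 mM Tris-HCl pH 7.5, 0.2 M NaCl, 1 mM CaCl2, and concentrated to 8-10 mg/ml at room temperature for storage at −80 °C. The preceding purification and refolding steps were run at 5 °C.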

[10] = system: normal and several types of cancer cells; conditions: natural BfL from seeds; cited from earlier work

With GalNAcα1-6Galβ [GalNAcα1-6Galβ - 22] the “binding of BfL on glycan microarray (in words)” value (from here on “binding of BfL”) [1] was “strong binding” and the RFUmax [1] was 19055 RFU.

Molecule “Ac-S-Tn(Ser)-V-G-13: Tn glycopeptide on BSA or HSA, array component (Ac-SS(αGalNAc)VG; also: on BSA or HSA carrier)” has an RFUmax [1] of 17255 RFU.

For “-G-V-T-S-A-P-D-T-R-P-A-P-G-S- Tn(Thr)-A-P-P-A (GVTSAPDTRPAPGST(αGalNAc)APPA; also: conjugated to albumin carrier (BSA or HSA)) [Muc1-Tn15]”, the RFUmax [1] was 17917 RFU.

In the case of “GalNAcα1-3GalNAcα1-Ser (Ac-SSSG; not fully specified (residue 2); also: on BSA or HSA carrier) [Ac-S-Ser(core 5)-S-G-18]”, the “binding of BfL” value [1] is reported as “good binder” and the RFUmax [1] is reported as 18580 RFU.

For “GalNAcβ1-3Galα1-4Galβ1-4GlcNAcβ [Gb4 - 09]”, the “binding of BfL” value [1] was “strong binding”, the RFUmax [1] was 14003 RFU and the Kd ([1]; read-out: App Kd, apparent Kd, multivalent avidity on carbohydrate array) was 0.68 nM.

In the case of GalNAcβ1-4GlcNAcβ [LDN-Sp - 14], the “binding of BfL” value [1] is reported as “strong binding” and the RFUmax [1] is reported as 18291 RFU.

For GalNAcα1-3(Fucα1-2)Gal [BG-A -19], the RFUmax [1] was 15700 RFU.

For GalNAcβ1-3Galα1-3Galβ [iGb4], the “binding of BfL” value [1] was “strong binding”.

For GalNAcβ1-4Galβ [GA2di - 37], the “binding of BfL” value [1] was “strong binding” and the RFUmax [1] was 17241 RFU.

For “GalNAcα1-3GalNAcβ1-3Galα1-4Galβ [Forssman Tetra-BSA - 13]”, the “binding of BfL” value [1] was “strong binding” and the RFUmax [1] was 18518 RFU.

In the case of GalNAcα1-3Gal [GalNAcα1-3Gal - 17], the “binding of BfL” value [1] is reported as “strong binding” and the RFUmax [1] is reported as 17826 RFU.

“Galβ1-4GlcNAcβ1-6GalNAcα1-Thr (Ac-ST(Galβ1‑4GlcNAcβ1‑6GalNAcα1)SG; also: on BSA or HSA carrier) [Ac-S-Thr(F1α)-S-G - 18]” showed an RFUmax [1] of 17214 RFU.

“AzHex-P-D-Tn(Thr)-R-P-NH2-07: Tn glycopeptide on BSA or HSA, array component (AzHex-PDT(αGalNAc)RP-NH2; also: on BSA or HSA carrier)” gave an RFUmax [1] of 15559 RFU.

Work on Ac-APGST(αGalNAc)APPAG [Ac-A-P-G-S-Tn(Thr)-A-P-P-A-G-03] yielded a Kd [2] of 0.65 nM.

B1: recombinant Bauhinia forficata lectin (BfL-His6) (natural protein)
chain: SELSFNYPNFQSVEDITFQGGASPRNETLQLTPTDSNGIPIRQRAGHAVYSQPFQLRDTSFYTTFTFVIRTTSNSPADGFAIFIAPPDFPVKRYGGYLGLFEPNTATNTSANKVVAVEFDTWVNTEWKEPRYRHIGIDVNSIVSVRVTRWQDKDVFSRSIATAHVGYDGISKILTAFVTYPDGGNYVLSHVVDLAEIFPGDVRIGFSGATGQYETQYIHSWSFSSTSTNLLRDGAR
Molecule B1 has a Kd [3] of 0.4 to 1.2 nM, a Kd (Ac-A-Tn(Thr)-S-G - 05) of 0.63 nM and a Kd (Ac-S-Tn(Ser)-S-G - 04) of 0.75 nM. For the same molecule, the Kd [4] was 10.7 nM, the Kd (Ac-S-Tn(Ser)-S-G - 22) was 0.65 nM and the Kd (Ac-S-Thr(F1α)-S-G - 18) was 2.51 nM. For the same molecule, the Kd (Ac-S-Ser(core 5)-S-G-18) was 1.02 nM and the Kd (Ac-S-Tn(Thr)-S-G - 04) was 0.71 nM.

B2: BfL: recombinant Bauhinia forficata lectin expressed in E. coli and refolded, non-glycosylated, C-terminal His6 tag, dimeric (protein)
chain: SELSFNYPNFQSVEDITFQGGASPRNETLQLTPTDSNGIPIRQRAGHAVYSQPFQLRDTSFYTTFTFVIRTTSNSPADGFAIFIAPPDFPVKRYGGYLGLFEPNTATNTSANKVVAVEFDTWVNTEWKEPRYRHIGIDVNSIVSVRVTRWQDKDVFSRSIATAHVGYDGISKILTAFVTYPDGGNYVLSHVVDLAEIFPGDVRIGFSGATGQYETQYIHSWSFSSTSTNLLRDGAR
modifications: left off: His6, C-terminal, kept
For B2, the cytotoxic effects [5] was “No cytotoxic effects”, the “growth inhibition, strong effect, five cell lines” value ([5]; observed for five cell lines of different cancers) was greater than 50% and the “cell lines not inhibited” value ([5]; share of the cell lines of the panel) was “About 50%”. The “concentration that agglutinates erythrocytes” value [6] was no less than 1 µg/mL, the “concentration that agglutinates erythrocytes” value (rabbit erythrocytes) was no less than 1 µg/mL and the inhibition of viability [7] was 35%. For the same molecule, the growth inhibition [8] was “over 95%”, the “solubility (in words)” value ([9]; 5 °C, compared with room temperature) was “decreases” and the solubility ([9]; room temperature) was 8000 to 10000 µg/mL. For the same molecule, the “cytotoxicity (in words)” value [10] was “non-cytotoxic”.

AzHex-PDT(αGalNAc)RP-NH2 [AzHex-P-D-Tn(Thr)-R-P-NH2-07] showed a Kd [2] of 1.25 nM.
